UHRF1 MBD2 ctr = UHRF1 methyl-DNA binding inhibition. Q96T88. hit rate 0.75% among 370,000. UHRF1 binding to methylated oligo, TR-FRET. inhibition, % at 4.4 µM; in the data active means inhibition above about 21%;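 further: UHRF1 SRA domain binding a hemimethylated CpG hairpin DNA probe; 0% = median of test compound wells and 100% = reference inhibitor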
Target sequence (Q96T88 whole entry, looked up, the tested form may be a part): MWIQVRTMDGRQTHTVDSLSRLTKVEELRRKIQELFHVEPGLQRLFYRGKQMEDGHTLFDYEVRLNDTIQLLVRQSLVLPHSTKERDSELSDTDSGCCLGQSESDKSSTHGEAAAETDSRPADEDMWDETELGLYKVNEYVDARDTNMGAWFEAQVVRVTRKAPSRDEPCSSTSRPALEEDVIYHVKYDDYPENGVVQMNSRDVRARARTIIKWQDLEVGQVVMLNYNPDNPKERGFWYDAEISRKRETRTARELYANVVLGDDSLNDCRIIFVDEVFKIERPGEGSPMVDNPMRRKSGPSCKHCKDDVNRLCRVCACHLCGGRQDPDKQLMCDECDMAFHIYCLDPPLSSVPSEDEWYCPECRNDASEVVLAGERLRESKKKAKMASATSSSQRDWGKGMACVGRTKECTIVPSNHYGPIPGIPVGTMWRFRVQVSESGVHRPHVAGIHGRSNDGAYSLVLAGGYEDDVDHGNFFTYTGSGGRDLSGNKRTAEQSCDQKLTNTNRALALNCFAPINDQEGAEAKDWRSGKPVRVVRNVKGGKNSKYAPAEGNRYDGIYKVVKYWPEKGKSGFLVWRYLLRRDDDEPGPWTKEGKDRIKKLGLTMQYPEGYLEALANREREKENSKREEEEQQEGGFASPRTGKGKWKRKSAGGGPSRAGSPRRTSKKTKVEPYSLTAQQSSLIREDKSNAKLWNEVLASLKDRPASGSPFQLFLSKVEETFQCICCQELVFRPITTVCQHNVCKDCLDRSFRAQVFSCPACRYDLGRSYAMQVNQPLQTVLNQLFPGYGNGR
ARFGAP1 inhibitor = inhibitors of rat ARFGAP1. Q62848. Arfgap1-stimulated ARF1 GTP hydrolysis, GDP FP detection. inhibition, % at 16.5 µM. AID 651572. hit rate 0.26% among 360,000;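 active means inhibition above a per-plate limit, mean inhibition of low control wells plus 3 SD, cut at about 25% in these data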;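 further: 0% = DMSO wells with enzyme and 100% = wells lacking Arfgap1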
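Material: truncated rat Arfgap1 GAP domain; Incubation: compound-enzyme preincubation 20 min, reaction 120 min, detection 60 min, 25 °C; Read-out: percent inhibition of Arfgap1-stimulated GTP hydrolysis; Technique: FP, GDP Alexa 633 tracer displaced from anti-GDP antibody, 620/688 nm; Controls: No-Arfgap1 wells (100%) versus DMSO full-reaction wells (0%); Replication: single well per compound.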
MBD2 DNA inh = inhibitors of human MBD2 binding to methylated oligonucleotide. Q9UBB5. TR-FRET. inhibition, % at 4.4 µM. hit rate 0.31% among 370,000; in the data active means inhibition above about 13%
ASAP1 GAP inh = inhibitors of human ASAP1 ArfGAP activity | AID 624377 | hit rate 0.19% among 360,000 | inhibition, % at 16.5 µM | ASAP1-stimulated ARF1 GTP hydrolysis, GDP FP detection | Q9ULH1; in the data active means inhibition above about 25%;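 further: 0% = vehicle with enzyme and substrate and 100% = no enzyme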
LEDGF integ inh = blocks HIV-1 LEDGF/p75-dependent DNA integration. hit rate 0.64% among 370,000. TR-FRET IN-LEDGF/p75 DNA integration, Eu/Cy5. inhibition, % at 3.7 µM;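 active means inhibition above the screen-wide mean plus 3 SD, cut at about 13% in these data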;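 further: signal is the Cy5 over europium emission ratio at 671 and 618 nm; 0% = plate median of compound wells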
TDP2 inh = TDP2 (human) inhibition, absorbance primary screen | inhibition, % at 12.8 µM | O95551 | hit rate 0.34% among 370,000 | recombinant TDP2, T5PNP hydrolysis, p-nitrophenol absorbance 415 nm;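 active means inhibition above the mean of all tested compounds plus 3 SD, set per campaign, cut at about 25% in these data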;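 further: 0% = DMSO with enzyme and 100% = buffer with substrate but no TDP2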
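test system = human TDP2 enzyme | input = TDP2 enzyme at 120 nM final | medium = 50 mM Tris-HCl pH 7.5 with Mg2+, KCl, DTT, BSA | also added = T5PNP substrate, 5 mM | times = 2 h at 37 °C | technique = epi absorbance | benchmarks = high control without enzyme, low control DMSO plus TDP2 | replication = each compound tested once, singlicate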
Active calls of the source: *. A selection: hits, their analogues and other compounds. The true share with any hit is near 2%.

Cc1nc(Sc2nnnn2C)c2c3c(sc2n1)CCC3 was read as UHRF1 MBD2 ctr -0.5, ARFGAP1 inhibitor 2.9, MBD2 DNA inh -2.9, ASAP1 GAP inh -3.9, LEDGF integ inh 0.9 and TDP2 inh -3.2.
`C#CCN(C1CC1)S(=O)(=O)c1ccccc1Br` gave UHRF1 MBD2 ctr -0.1, MBD2 DNA inh 2.6, LEDGF integ inh 3.2 and TDP2 inh 6.1.
Screening Cc1ccc(S(=O)(=O)N(C)C[C@@H]2Oc3ncc(C#CCC(C)C)cc3C(=O)N([C@H](C)CO)C[C@H]2C)cc1 returned UHRF1 MBD2 ctr 22.8*, ARFGAP1 inhibitor -4.7, MBD2 DNA inh 8.5, ASAP1 GAP inh 5.2, LEDGF integ inh -4.8 and TDP2 inh 1.6.
Screening COc1cccc(CN2CCC(C(=O)Nc3ccc(-c4cccc(C)c4)cc3)CC2)c1O returned UHRF1 MBD2 ctr 70.6*, ARFGAP1 inhibitor 2.7, MBD2 DNA inh 8.8, ASAP1 GAP inh 24.4, LEDGF integ inh 3.5 and TDP2 inh -3.6.
`COc1ccc(CN2C/C(=C/c3ccccc3)N3C(=O)C[C@@H](c4ccc5ccccc5c4)N=C23)c(OC)c1` gave UHRF1 MBD2 ctr -2.6, MBD2 DNA inh 2.9, LEDGF integ inh -4.2 and TDP2 inh 4.3.
For CC(=O)N1[C@H](CO)[C@@H](c2ccccc2)[C@@H]1CN(C(=O)c1ccc(F)cc1)C(C)C the results were UHRF1 MBD2 ctr 1.1, MBD2 DNA inh -1.0, LEDGF integ inh -4.0 and TDP2 inh -1.2.
For COc1ccc([N+](=O)[O-])cc1NC(=O)C(C)N1CCCC1 (centres undefined) the results were UHRF1 MBD2 ctr 49.3*, ARFGAP1 inhibitor -2.3, MBD2 DNA inh -0.1, ASAP1 GAP inh 8.6, LEDGF integ inh 1.8 and TDP2 inh 1.8.
`O=C1CCC(C(=O)N(c2ccccc2)C2(C(=O)NC3CCCCC3)CCCCC2)N1` (centres undefined) gave UHRF1 MBD2 ctr -4.5, ARFGAP1 inhibitor 4.7, MBD2 DNA inh -4.7, ASAP1 GAP inh 6.5, LEDGF integ inh 1.0 and TDP2 inh 9.9.
For CC(=O)c1cnc(-c2cccc(Cl)c2)s1 the results were UHRF1 MBD2 ctr 37.2*, ARFGAP1 inhibitor 11.5, MBD2 DNA inh 5.1, ASAP1 GAP inh 2.3, LEDGF integ inh -2.0 and TDP2 inh 5.4.
`CCOc1ccccc1C1C(C(=O)Nc2ccccc2OC)=C(C)Nc2nc(CCCO)nn21` (centres undefined) gave UHRF1 MBD2 ctr 22.2*, ARFGAP1 inhibitor -3.2, MBD2 DNA inh 1.5, ASAP1 GAP inh 3.8, LEDGF integ inh -3.8 and TDP2 inh -10.9.
CC(=O)N1C[C@@H](c2c[nH]c3ccccc23)C=C[C@H]1C(=O)NS(=O)(=O)c1ccc(C)cc1 was read as UHRF1 MBD2 ctr -0.7, MBD2 DNA inh 1.9, LEDGF integ inh -0.1 and TDP2 inh -11.5.
Screening CCOC(=O)c1c(NC(=O)C2c3ccccc3Oc3ccccc32)sc(C(N)=O)c1C returned UHRF1 MBD2 ctr 22.3*, ARFGAP1 inhibitor 0.4, MBD2 DNA inh 5.1, ASAP1 GAP inh -7.4, LEDGF integ inh -0.1 and TDP2 inh 2.3.
For CCC(C(=O)NCC1CCCO1)N(C(=O)CNS(=O)(=O)c1ccccc1)c1ccc(F)cc1 (centres undefined) the results were UHRF1 MBD2 ctr 10.7, ARFGAP1 inhibitor 5.1, MBD2 DNA inh 7.8, ASAP1 GAP inh 17.6, LEDGF integ inh 89.4* and TDP2 inh -0.7.
For CC(C)OC(=O)n1c(=S)oc2ccccc21 the results were UHRF1 MBD2 ctr 0.0, ARFGAP1 inhibitor -0.5, MBD2 DNA inh -7.5, ASAP1 GAP inh -4.8, LEDGF integ inh -3.0 and TDP2 inh 6.6.
For Cc1nnc(SCC(C)C)[nH]c1=O the results were UHRF1 MBD2 ctr 21.6*, ARFGAP1 inhibitor -12.7, MBD2 DNA inh -4.6, ASAP1 GAP inh -13.2, LEDGF integ inh 2.0 and TDP2 inh 6.8.
For CC(C)C[C@H]1CN([C@@H](Cc2ccccc2)CN2CCC[C@@H]2CN2C(=O)C(=O)NC[C@@H]2Cc2ccccc2)C(=O)C(=O)N1CC1CCCCC1 the results were UHRF1 MBD2 ctr -2.2, ARFGAP1 inhibitor -13.9, MBD2 DNA inh -4.5, ASAP1 GAP inh -6.7, LEDGF integ inh 5.4 and TDP2 inh 5.5.
`CCCCN1CC[C@@H](C)Oc2cc(Br)ccc2S1(=O)=O` gave UHRF1 MBD2 ctr 0.6, MBD2 DNA inh -2.8, LEDGF integ inh -0.7 and TDP2 inh 3.1.
O=C(O)c1ccc([N+](=O)[O-])c(CS(=O)(=O)c2ccc(Cl)cc2)c1 was read as UHRF1 MBD2 ctr 2.5, ARFGAP1 inhibitor 3.3, MBD2 DNA inh 0.7, ASAP1 GAP inh 12.7, LEDGF integ inh -4.1 and TDP2 inh -3.8.
For O=C(NCCCc1ccccc1)C1CCN(c2nc(-c3ccc(Br)cc3)cs2)CC1 the results were UHRF1 MBD2 ctr 0.2, MBD2 DNA inh 2.3, LEDGF integ inh -4.0 and TDP2 inh -4.7.
CCCCCc1nnc(NC(=O)c2ccc3nc[nH]c3c2)s1 was read as UHRF1 MBD2 ctr 57.5*, ARFGAP1 inhibitor 1.6, MBD2 DNA inh 2.4, ASAP1 GAP inh -5.5, LEDGF integ inh -1.7 and TDP2 inh -3.9.
`CN1CCN(C(=S)c2cn(Cc3ccccc3)c3ccccc23)CC1` gave UHRF1 MBD2 ctr -1.0, ARFGAP1 inhibitor 2.4, MBD2 DNA inh -7.1, ASAP1 GAP inh 0.2, LEDGF integ inh -2.5 and TDP2 inh -15.6.
Screening Oc1ccc(/C=N/Nc2cc(N3CCCC3)nc(N3CCCC3)n2)cc1 returned UHRF1 MBD2 ctr -6.1, ARFGAP1 inhibitor 28.1*, MBD2 DNA inh -1.2, ASAP1 GAP inh 12.8, LEDGF integ inh 1.6 and TDP2 inh -0.2.
`COc1cccc(-c2nn(-c3ccccc3)cc2C(=O)NCC(=O)O)c1` gave UHRF1 MBD2 ctr 22.3*, ARFGAP1 inhibitor -1.1, MBD2 DNA inh 8.2, ASAP1 GAP inh 9.7, LEDGF integ inh 2.1 and TDP2 inh 5.8.
`COc1ccc(/C=C/C(=O)NCCNC(=O)c2ccccc2)cc1OC` gave UHRF1 MBD2 ctr 24.6*, ARFGAP1 inhibitor 10.9, MBD2 DNA inh 4.4, ASAP1 GAP inh 13.0, LEDGF integ inh 2.3 and TDP2 inh 12.8.
`CCOC(=O)c1ccc(-n2[nH]c(-c3ccccc3)cc2=O)cc1` gave UHRF1 MBD2 ctr 12.9, ARFGAP1 inhibitor 16.8, MBD2 DNA inh 1.4, ASAP1 GAP inh 10.0, LEDGF integ inh 6.4 and TDP2 inh 35.1*.
`Nc1nc(N)c2cc(CNc3ccc(Cl)c(Cl)c3)ccc2n1` gave UHRF1 MBD2 ctr 21.6*, ARFGAP1 inhibitor -0.6, MBD2 DNA inh 11.9, ASAP1 GAP inh 6.2, LEDGF integ inh -2.2 and TDP2 inh -8.8.
Nc1[nH]c(C(=O)c2ccccc2)c(-c2ccc(Cl)cc2Cl)c1C(=O)c1cccs1 was read as UHRF1 MBD2 ctr -0.5, MBD2 DNA inh -6.5, LEDGF integ inh 2.2 and TDP2 inh -6.2.
`COC(=O)[C@@]12CCCCC=C1N(CCc1ccc(Cl)cc1)C(=O)[C@H]2CC(=O)NCCC(C)C` gave UHRF1 MBD2 ctr -0.6, MBD2 DNA inh 0.1, LEDGF integ inh -1.2 and TDP2 inh 2.2.
